The source of these data is ChEMBL document CHEMBL4477233, “Discovery of novel TAOK2 inhibitor scaffolds from high-throughput screening” (Bioorg Med Chem Lett, 2016).

Active and inactive are the calls of the source. The rule behind the calls is not given here.

One experiment concerns the target T1, Serine/threonine-protein kinase TAO2 (Rattus norvegicus, UniProt Q9JLS3).
T1 sequence (Q9JLS3 whole entry): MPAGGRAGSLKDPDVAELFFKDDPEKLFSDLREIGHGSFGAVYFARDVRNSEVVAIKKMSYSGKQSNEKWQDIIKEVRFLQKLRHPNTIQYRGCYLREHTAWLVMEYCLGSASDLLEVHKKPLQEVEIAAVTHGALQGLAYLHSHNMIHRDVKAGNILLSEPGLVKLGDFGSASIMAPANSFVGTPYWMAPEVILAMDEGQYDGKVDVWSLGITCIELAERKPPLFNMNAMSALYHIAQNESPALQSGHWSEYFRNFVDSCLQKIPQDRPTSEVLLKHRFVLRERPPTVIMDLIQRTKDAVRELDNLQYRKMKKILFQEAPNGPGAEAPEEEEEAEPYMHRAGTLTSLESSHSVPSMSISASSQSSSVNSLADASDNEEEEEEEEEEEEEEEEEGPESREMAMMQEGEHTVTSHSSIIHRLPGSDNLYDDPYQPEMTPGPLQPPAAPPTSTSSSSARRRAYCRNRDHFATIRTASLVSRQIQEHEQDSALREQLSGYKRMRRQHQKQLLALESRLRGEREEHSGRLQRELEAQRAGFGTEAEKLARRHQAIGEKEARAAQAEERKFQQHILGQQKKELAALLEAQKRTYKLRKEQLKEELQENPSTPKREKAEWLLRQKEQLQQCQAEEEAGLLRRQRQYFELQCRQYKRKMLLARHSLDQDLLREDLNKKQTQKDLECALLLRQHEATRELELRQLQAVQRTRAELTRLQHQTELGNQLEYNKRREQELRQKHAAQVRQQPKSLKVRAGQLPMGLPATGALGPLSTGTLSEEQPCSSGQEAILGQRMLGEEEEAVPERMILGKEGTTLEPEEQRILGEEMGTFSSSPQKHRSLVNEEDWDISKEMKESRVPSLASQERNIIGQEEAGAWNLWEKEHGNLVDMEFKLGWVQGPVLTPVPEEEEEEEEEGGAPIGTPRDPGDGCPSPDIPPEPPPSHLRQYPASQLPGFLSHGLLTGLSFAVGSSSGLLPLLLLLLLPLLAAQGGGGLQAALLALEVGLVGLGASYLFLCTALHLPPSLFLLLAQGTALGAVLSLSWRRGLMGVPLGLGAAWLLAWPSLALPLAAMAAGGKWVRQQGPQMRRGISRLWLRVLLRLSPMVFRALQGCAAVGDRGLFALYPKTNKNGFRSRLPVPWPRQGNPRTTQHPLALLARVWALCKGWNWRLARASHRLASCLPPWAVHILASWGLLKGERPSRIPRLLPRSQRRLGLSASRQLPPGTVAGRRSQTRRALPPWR
In words: Inhibition of rat TAOK2 (1 to 320 residues) expressed in Baculovirus/insect cell expression system assessed as remaining activity using MBP as substrate and [32P]ATP measured after 10 mins by Kinase-Glo assay. In general terms: Kinase-Glo reads ATP consumption through a luciferase reaction.
What is called IC50 is the concentration that gives 50% inhibition. With `CCC(=O)Nc1nc(C)c(-c2csc(Nc3ccc(NC(C)=O)cc3)n2)s1`, the 50% inhibitory concentration (IC50) was found to be 1900 nM.

Turning to `CCC(=O)Nc1nc(C)c(-c2csc(Nc3ccccc3OC)n2)s1`, the IC50 was determined as 1400 nM.

Regarding `COc1ccc(Cl)cc1Nc1nc(-c2sc(N)nc2C)cs1`, the IC50 was in the range of 1000 to 1500 nM. Turning to `Cc1nc(N)sc1-c1csc(Nc2cccc([N+](=O)[O-])c2)n1`, the IC50 is 1700 nM. Still for that read-out and setting: then `COc1ccc(O)c(/C=C2/SC(=S)NC2=O)c1`, with 3000 nM; and `Cc1nc(N)sc1-c1csc(Nc2ccc(S(N)(=O)=O)cc2)n1`, with 1400 nM; and `CCOc1ccccc1Nc1nc(-c2sc(NC(=O)CC)nc2C)cs1`, with 600 nM. Still for that read-out and setting: to `CN1c2ccc(S(C)(=O)=O)cc2SC1NC(=O)CC1CCC(Br)CC1` (stereo not drawn) belongs 1400 nM. As to `Cc1nc(N)sc1-c1csc(Nc2ccc([N+](=O)[O-])cc2)n1`, the IC50 turned out to be 1000 nM. Still for that read-out and setting: to `CN1c2ccc(S(C)(=O)=O)cc2SC1NC(=O)CCCc1ccccc1` (stereo not drawn) belongs 1700 nM.

Regarding `Cc1nc(N)sc1-c1csc(Nc2cccc(Cl)c2)n1`, the IC50 was found to be 3100 nM. Still for that read-out and setting: then `CCC(=O)Nc1nc(C)c(-c2csc(Nc3cccc(C(=O)O)c3)n2)s1`, with 1700 nM. For `CC(=O)Nc1nc(C)c(-c2csc(Nc3cccc(C(C)=O)c3)n2)s1`, the IC50 amounted to 12000 nM. With `CCOc1ccccc1Nc1nc(-c2sc(NC(C)=O)nc2C)cs1`, the half-inhibitory concentration (IC50) worked out at 1600 nM. On the same count and under the same terms, to `CC(=O)Nc1nc(C)c(-c2csc(Nc3cccc(C)c3)n2)s1` belongs 900 nM; to `CCC(=O)Nc1nc(C)c(-c2csc(Nc3ccc(O)cc3)n2)s1`, 1600 nM. On the same count and under the same terms, then `CCC(=O)Nc1nc(C)c(-c2csc(Nc3ccc(N(C)C)cc3)n2)s1`, with 1200 nM. The same measure, in the same setting: to `Cc1cccc(Nc2nc(-c3sc(N)nc3C)cs2)c1` belongs 1700 nM; to `CCC(=O)Nc1nc(C)c(-c2csc(Nc3ccc([N+](=O)[O-])cc3)n2)s1`, 1000 nM.

As to `O=C(NCC1COc2ccccc2O1)c1ccc2c(=O)n(Cc3ccco3)c(=S)[nH]c2c1` (stereo not drawn), the IC50 amounted to 600 nM. The same measure, in the same setting: then `CC(=O)Nc1nc(C)c(-c2csc(Nc3cccc(C(=O)O)c3)n2)s1`, with 1300 nM; and `CCC(=O)Nc1nc(C)c(-c2csc(Nc3cccc([N+](=O)[O-])c3)n2)s1`, with 1000 nM; and `CCC(=O)Nc1nc(C)c(-c2csc(Nc3cccc(O)c3)n2)s1`, with 1000 nM. Same read-out and setting: then `CCC(=O)Nc1nc(C)c(-c2csc(Nc3ccc(N(CC)CC)cc3)n2)s1`, with 2700 nM; and `CC(=O)Nc1nc(C)c(-c2csc(Nc3ccc(Br)cc3)n2)s1`, with 1000 nM.

For the compound `COc1ccc(Cl)cc1Nc1nc(-c2sc(NC(C)=O)nc2C)cs1`, the IC50 amounted to 1100 nM.

Regarding `CC(=O)Nc1nc(C)c(-c2csc(Nc3ccc(C)cc3)n2)s1`, the IC50 is 1100 nM. In the case of `COc1ccc(OC)c(Nc2nc(-c3sc(N)nc3C)cs2)c1`, the IC50 came out at 1000 nM.

Consider `COc1ccccc1Nc1nc(-c2sc(NC(C)=O)nc2C)cs1`, for which the IC50 was found to be 2100 nM. On the same count and under the same terms, to `Cc1nc(N)sc1-c1csc(Nc2cccc(O)c2)n1` belongs 1400 nM.

Take `CC(=O)Nc1nc(C)c(-c2csc(Nc3ccc(O)cc3)n2)s1`: the IC50 came out at 3800 nM. Turning to `CC(=O)Nc1nc(C)c(-c2csc(Nc3ccccc3)n2)s1`, the IC50 is 1100 nM.

As for `Cc1nc(NC(=O)c2ccccc2)sc1-c1csc(Nc2ccc(S(N)(=O)=O)cc2)n1`, the IC50 came out at 800 nM. The same measure, in the same setting: then `CC(=O)Nc1nc(C)c(-c2csc(Nc3cccc([N+](=O)[O-])c3)n2)s1`, with 10100 nM; and `CN1c2ccc(S(C)(=O)=O)cc2SC1NC(=O)c1ccc(C(=O)c2ccccc2)cc1` (stereo not drawn), with 1000 nM.

As for `Cc1cccc(NC(=S)N/N=C/c2c[nH]c3ccccc23)c1`, the IC50 came to 1000 nM. Still for that read-out and setting: to `CC(=O)Nc1nc(C)c(-c2csc(Nc3ccc([N+](=O)[O-])cc3)n2)s1` belongs 10000 nM; to `CCC(=O)Nc1nc(C)c(-c2csc(Nc3ccc(S(N)(=O)=O)cc3)n2)s1`, 1000 nM; to `CN1c2ccc(S(C)(=O)=O)cc2SC1NC(=O)CCCOC1CCCCC1` (stereo not drawn), 1900 nM. The same measure, in the same setting: to `CCC(=O)Nc1nc(C)c(-c2csc(Nc3cc(Cl)ccc3C)n2)s1` belongs 1600 nM; to `O=C(NCCSCc1ccccc1)c1ccc2c(=O)n(C3CCCCC3)c(=S)[nH]c2c1`, 1900 nM; to `O=C(Nc1cccc(-c2nc3ccccc3c(=O)o2)c1)c1ccccc1Br`, 4000 nM. Still for that read-out and setting: then `CC(=O)c1cccc(Nc2nc(-c3sc(N)nc3C)cs2)c1`, with 1400 nM; and `CC(=O)Nc1nc(C)c(-c2csc(Nc3ccccc3C)n2)s1`, with 1800 nM. As to `CN1c2ccc(S(C)(=O)=O)cc2SC1NC(=O)/C=C/c1ccc(F)cc1` (stereo not drawn), the half-maximal inhibitory concentration (IC50) came out at 800 nM. Same read-out and setting: then `CCN(CC)c1ccc(Nc2nc(-c3sc(NC(C)=O)nc3C)cs2)cc1`, with 1700 nM.

The target in the next experiment is T2, Serine/threonine-protein kinase TAO2 (Rattus norvegicus) (UniProt Q9JLS3).
T2 sequence (whole entry): T1 sequence (Q9JLS3 whole entry)
In words: Binding affinity to rat TAOK2 (1 to 320 residues) expressed in Baculovirus/insect cell expression system assessed as change in melting temperature at 1 uM by SYPRO orange dye-based DSF analysis. A digest of the protocol:
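Differential scanning fluorimetry: each compound's melting-temperature shift (ΔTm, °C) was measured on the kinase protein. Compounds giving a TAOK2 ΔTm above 0.5 °C were also run against p38 and ASK1. Selectivity (ΔΔTm) was taken as the TAOK2 ΔTm minus the p38 or ASK1 ΔTm.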
(Differential scanning fluorimetry follows unfolding on heating by fluorescence.)
As usually defined, the ΔTm is the change in melting temperature against a reference sample. `COc1ccc(O)c(/C=C2/SC(=S)NC2=O)c1`: the thermal shift (ΔTm) is -0.2 °C. Still for that read-out and setting: then `Cc1cccc(NC(=S)N/N=C/c2c[nH]c3ccccc23)c1`, with 0.5 °C; and `O=C(Nc1cccc(-c2nc3ccccc3c(=O)o2)c1)c1ccccc1Br`, with -0.6 °C.

Another experiment addresses T3, Serine/threonine-protein kinase TAO2 (Homo sapiens) (UniProt Q9UL54).
T3 sequence (whole entry): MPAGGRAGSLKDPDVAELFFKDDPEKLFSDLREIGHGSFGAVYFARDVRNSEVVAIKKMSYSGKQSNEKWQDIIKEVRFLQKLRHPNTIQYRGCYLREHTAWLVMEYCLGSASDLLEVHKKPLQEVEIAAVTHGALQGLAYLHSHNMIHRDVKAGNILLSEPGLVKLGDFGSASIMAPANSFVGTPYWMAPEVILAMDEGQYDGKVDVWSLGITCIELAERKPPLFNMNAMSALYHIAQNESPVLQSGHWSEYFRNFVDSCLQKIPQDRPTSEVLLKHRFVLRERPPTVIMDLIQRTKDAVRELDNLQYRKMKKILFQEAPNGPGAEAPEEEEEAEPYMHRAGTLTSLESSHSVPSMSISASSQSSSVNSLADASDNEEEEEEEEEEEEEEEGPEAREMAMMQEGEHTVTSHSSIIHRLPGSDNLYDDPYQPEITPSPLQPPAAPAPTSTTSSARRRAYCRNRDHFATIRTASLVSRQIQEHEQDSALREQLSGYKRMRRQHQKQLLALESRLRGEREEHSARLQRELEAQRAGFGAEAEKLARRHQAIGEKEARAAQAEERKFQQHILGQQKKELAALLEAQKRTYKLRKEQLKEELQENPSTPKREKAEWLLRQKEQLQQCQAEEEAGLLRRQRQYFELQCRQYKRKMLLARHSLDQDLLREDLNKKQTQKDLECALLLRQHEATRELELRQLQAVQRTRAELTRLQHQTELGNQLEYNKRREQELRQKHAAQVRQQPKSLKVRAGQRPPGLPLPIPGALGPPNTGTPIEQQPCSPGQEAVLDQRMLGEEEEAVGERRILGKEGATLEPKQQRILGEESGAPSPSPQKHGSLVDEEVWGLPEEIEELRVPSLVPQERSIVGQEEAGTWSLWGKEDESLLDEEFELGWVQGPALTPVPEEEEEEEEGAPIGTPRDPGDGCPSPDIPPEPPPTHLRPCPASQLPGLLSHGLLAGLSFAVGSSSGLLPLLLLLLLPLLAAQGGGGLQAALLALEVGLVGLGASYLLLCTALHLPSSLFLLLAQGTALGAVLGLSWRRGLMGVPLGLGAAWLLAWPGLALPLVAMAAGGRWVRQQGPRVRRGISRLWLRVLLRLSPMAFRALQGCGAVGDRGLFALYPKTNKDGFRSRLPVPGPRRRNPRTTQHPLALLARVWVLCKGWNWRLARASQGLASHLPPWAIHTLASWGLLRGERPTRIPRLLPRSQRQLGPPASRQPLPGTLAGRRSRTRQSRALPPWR
Kind of experiment: Inhibition of TAOK2 in human U2OS cells assessed as inhibition of cellular autophagy measured as P62 accumulation at 50 uM after 24 hrs by western blot analysis. In kind it is cell-based. A digest of the protocol: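 GFP–LC3-expressing U2OS cells were treated for 24 h with compound at 50 µM or with DMSO alone. p62 (SQSTM1) abundance was then assessed by Western blotting as a readout of autophagic degradation.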
On the technique in general: In western blotting, separated proteins are transferred to a membrane and probed.
Turning to `O=C(Nc1cccc(-c2nc3ccccc3c(=O)o2)c1)c1ccccc1Br`, the inhibition result is “Active”.

For the next experiment, the target named is T3, Serine/threonine-protein kinase TAO2 (Homo sapiens). Kind of experiment: Inhibition of TAOK2 in human U2OS cells assessed as inhibition of cellular autophagy measured as GFP-LC3 accumulation at 50 uM after 24 hrs by flow cytometric analysis. The format is cell-based. In a few lines:
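U2OS cells stably expressing GFP–LC3 were exposed to compound at 50 µM in the medium for 24 h. GFP fluorescence was read by flow cytometry. The median value from 20,000 cells per condition was normalized to DMSO vehicle within each experiment. Data are mean + SD of >2 independent experiments, compared with vehicle by unpaired t test.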
For the compound `COc1ccc(O)c(/C=C2/SC(=S)NC2=O)c1`, the inhibition result is “Active”. Same read-out and setting: then `CO/C1=C\C(C)=C\[C@@H](C)[C@@H](O)[C@@H](C)C/C(C)=C/C=C/[C@H](OC)[C@@H]([C@@H](C)[C@@H](O)[C@H](C)[C@@]2(O)C[C@@H](O)[C@H](C)[C@@H](C(C)C)O2)OC1=O`, with “Active”; and `O=C(Nc1cccc(-c2nc3ccccc3c(=O)o2)c1)c1ccccc1Br`, with “Active”.
